Screening results from PubChem BioAssay.
Only some compounds are listed: those with a hit (about 4.6% of all), similar ones and a draw of the others.
TAAR1 ag – human TAAR1 agonism | Q96RJ0 | CHO RD-HGA16 TAAR1, Fluo-8 calcium fluorescence; vehicle wells 0%, saturating PEA agonist 100% | activation, % at 3 µM | 360,000 compounds, 0.99% hits | AID 624467;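 active = activation above the mean activation of all test compounds in the run plus 3 SD, cut at about 38% in these data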
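test system = CHO RD-HGA16 cells carrying human TAAR1 plus Gα16 | schedule = 17-24 h seeding, 75 min 37 °C dye, 30 min RT | compound dosing = 3 µM single concentration | control set = DMSO and PEA EC100 | replicates = n 1 | signal = Fluo-8 fluorescence, 5 s baseline then 140 s kinetic read | measure = percent activation vs PEA EC100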
CHO parental Ca – counter-screen: ATP calcium response change in parental CHO cells | parental CHO-K1, ATP-induced calcium, Fluo-8 fluorescence | inhibition, % at 5.6 µM | 330,000 compounds, 0.63% hits;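 active = inhibition above that plate's mean sample inhibition plus 3 SD, cut at about 26% in these data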;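 also: 0% = ATP-challenged DMSO wells and 100% = DMSO wells without ATP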
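test system = CHO parental line | reagent = ATP stimulus | measured by = intracellular calcium via Fluo-8 no-wash fluorescent dye | control set = ATP and no-ATP DMSO wells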
OX1R antag-1 – human HCRTR1 antagonism. CHO/OX1R cells, Fluo-8 calcium fluorescence, orexin A. 330,000 compounds, 0.43% hits. inhibition, % at 5 µM. AID 434989. O43613;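 active = inhibition above its plate's threshold, mean inhibition of all tested compounds on the plate plus 3 SD, cut at about 37% in these data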;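 also: 0% = orexin A challenge wells and 100% = SB-334867-A antagonist wells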
Target sequence (O43613 whole entry, looked up): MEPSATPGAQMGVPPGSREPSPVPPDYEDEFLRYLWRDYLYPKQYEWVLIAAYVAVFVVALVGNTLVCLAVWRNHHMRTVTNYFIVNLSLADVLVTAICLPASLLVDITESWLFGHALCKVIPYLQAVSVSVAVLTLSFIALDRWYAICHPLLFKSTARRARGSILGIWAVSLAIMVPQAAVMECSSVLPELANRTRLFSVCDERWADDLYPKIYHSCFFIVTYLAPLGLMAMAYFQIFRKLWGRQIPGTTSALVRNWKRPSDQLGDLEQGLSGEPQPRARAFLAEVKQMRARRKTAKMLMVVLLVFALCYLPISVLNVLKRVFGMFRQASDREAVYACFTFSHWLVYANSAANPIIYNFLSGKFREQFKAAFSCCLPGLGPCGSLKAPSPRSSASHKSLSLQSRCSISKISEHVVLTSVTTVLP
OX1R antag-2 – blocks the human orexin 1 receptor; AID 485270; 330,000 compounds, 1.8% hits; O43613; inhibition, % at 6.6 µM; OX1R-expressing cells, FRET antagonist read-out; in the data active = inhibition mostly above about 38%, no sharp cut-off; inactive = mostly below about 40%;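 also: 0% = agonist challenge alone and 100% = reference antagonist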
GPR7 antagonist – human neuropeptides B/W receptor 1 antagonism | P48145 | GPR7-expressing cells, fluorescence antagonist assay | inhibition, % at 4.4 µM | 290,000 compounds, 1.1% hits | AID 1861; in the data active = inhibition above about 16%, passing the limit was not always enough;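 also: cells stimulated with the agonist NPW; 0% = agonist with vehicle and 100% = vehicle without agonist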
TAAR1 antagonist – antagonists of human TAAR1; CHO RD-HGA16 TAAR1, Fluo-8 calcium fluorescence, antagonist; inhibition, % at 3 µM; 360,000 compounds, 1.5% hits;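 active = inhibition above a per-plate cutoff, the mean inhibition of test compounds on that plate plus 3 SD, cut at about 49% in these data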;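 also: 0% = DMSO plus EC80 beta-PEA response and 100% = DMSO alone without agonist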
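Assay system: RD-HGA16 CHO cells with stable hTAAR1 and Gα16 / Reagent: EC80 β-phenethylamine stimulus / Doses: 3 µM, single point / Timing: dye loading 75 min at 37 °C, then 30 min room temperature / Measured by: Fluo-8 intracellular calcium dye fluorescence, real-time kinetic reads / Controls: vehicle wells and EC80 agonist wells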
* hit, by the source's call; . = no result given.

SMILES	TAAR1 ag	CHO parental Ca	OX1R antag-1	OX1R antag-2	GPR7 antagonist	TAAR1 antagonist
CN(C)S(=O)(=O)c1cccc(NC(=O)C2CCCN(C(=O)c3ccc(Cl)cc3)C2)c1 (stereo not given)	6.3	.	.	.	.	-4.1
COc1ccccc1C(=O)Nc1nnc(-c2ccccc2)s1	-0.3	-22.1	-19.6	51.2*	-7.0	2.6
Cc1nc2cc(-c3ccccc3)nn2c(C)c1CCC(=O)NC(C)c1ccc2c(c1)OCCO2 (stereo not given)	-0.7	-20.2	-5.2	52.2*	-1.1	-4.1
C[C@@H]1COc2cccc(N3CCC[C@@H]3CO)c2S(=O)(=O)N1	3.3	.	.	.	.	2.9
CCCN1C(=O)c2ccc(C(=O)NC3=NCCS3)cc2C1=O	-2.2	-12.3	-42.9	44.7*	-10.8	0.5
O=C(NC(c1ccc(-c2ccccc2)cc1)c1cnccn1)C1CCN(Cc2cccs2)CC1 (stereo not given)	7.0	.	.	.	.	21.4
CC(C)C[C@@H]1Cc2[nH][nH]c(=O)c2[C@H](C(C)C)O1	-0.6	.	.	.	.	-0.1
Cc1cccc(OCCSc2nc3ncnc(N)c3[nH]2)c1	1.7	-11.8	-9.8	19.8	16.3*	10.1
CCOC(=O)c1cnc(SCc2nc(N)nc(Nc3ccc(F)cc3)n2)nc1N	11.3	-17.3	15.9	60.6*	-6.2	12.5
O=C(CSc1nc2ccccc2s1)N1c2ccccc2Sc2ccc(Cl)cc21	3.2	5.1	-3.6	44.8*	0.6	1.4
O=S(=O)(Nc1ccc2c(c1)OCCO2)c1ccc2oc3ccccc3c2c1	8.0	19.6	-4.0	64.5*	-8.7	-10.3
Cc1cc(NC(=O)NCc2ccco2)ccc1NC(=O)NCc1ccco1	2.0	.	.	.	.	-4.3
O=C(CNC(=O)c1cccs1)c1ccc([N+](=O)[O-])cc1	-0.4	-7.6	0.2	59.2*	-7.5	-4.5
COc1ccc(NC(=O)Nc2cccc(C(F)(F)F)c2)cn1	11.4	40.8*	46.5*	20.8	-5.8	-0.2
Cn1c(=O)c2cc(NC(=O)CCc3cccnc3)ccc2n1Cc1ccc(F)cc1	1.5	.	.	.	.	6.7
COC(=O)[C@]12C[C@H](CC(=O)N3CCCCC3)C(=O)N(Cc3ccc4c(c3)OCO4)C1=C[C@H](C(C)(C)C)O[C@@H]2C	-1.0	.	.	.	.	-24.0
NS(=O)(=O)c1ccc(NC(=O)COC(=O)CCNC(=O)NC23CC4CC(CC(C4)C2)C3)cc1	1.4	3.9	-6.4	4.9	17.0*	-2.2
O=C(Cc1cccs1)NNC(=O)c1ccccc1Cl	2.1	-1.5	-1.3	-3.0	.	14.9
CCOc1ccc(CN(C)C(=O)NNC(=O)c2ccc(C)cc2)cc1OC	-0.5	3.8	-9.8	13.7	-0.4	-7.5
CCOc1ccc(NC(=O)Cn2ncc3ccccc32)cc1	-1.7	.	.	.	-1.6	4.5
CC1CC(C)CN(CCCNC(=O)C2CCN(c3ncnc4c3sc3cccc(F)c34)CC2)C1 (stereo not given)	.	-27.6	-4.7	54.8*	0.3	.
COc1ccccc1-c1cc2nc(NCCc3ccncc3)ccn2n1	4.5	.	.	.	.	8.4
O=C(Nc1ccccc1)c1ccc[n+](Cc2ccc([N+](=O)[O-])cc2)c1	2.6	-8.2	-10.6	62.9*	0.3	-4.8
CCNc1nc(OCCNS(=O)(=O)c2cc(C)ccc2C)nc(N(C)C)n1	-2.5	-2.8	-7.9	40.2	-5.8	-7.6
Cc1cc2ccccc2n2c(SCC(=O)N3CCc4ccccc4C3)nnc12	9.3	-26.1	26.4	72.6*	-11.6	7.9
SMILES	TAAR1 ag	CHO parental Ca	OX1R antag-1	OX1R antag-2	GPR7 antagonist	TAAR1 antagonist
CCOC(=O)c1sc(NC(=O)CCN2C(=O)C3CCCCC3C2=O)cc1C (stereo not given)	6.4	-26.2	-30.2	8.7	.	49.0*
O=S1(=O)c2cc(Cl)ccc2N2CC[C@H](C2)N1Cc1ccc(Cl)c(Cl)c1	2.0	.	.	.	.	1.6
CCN1C(=O)c2cccc3c(S(=O)(=O)N(C(C)=O)c4ccc(OC(C)=O)cc4)ccc1c23	21.2	-11.8	-12.6	9.5	.	49.0*
COc1ccc(C2CC(=O)C(c3ccc(Br)cc3)=CN2Cc2ccccc2)cc1 (stereo not given)	0.1	.	.	.	.	-28.0
Nc1[nH]n(-c2ccccc2)c(=O)c1N=Nc1ccc2ncsc2c1	5.7	-11.9	-3.2	53.0*	-9.7	27.3
O=C1N[C@@H](Cc2ccccc2)COC(=O)[C@H](Cc2ccc(F)cc2)C/C=C\C[C@H]1CC(=O)N(CCO)Cc1ccccc1	7.1	-30.2	8.5	1.9	.	33.0
NS(=O)(=O)c1ccc(CCNC(=O)CSc2ccc(Cl)cc2)cc1	0.1	34.5*	39.8	5.4	-6.0	18.7
CCCCn1c(N)c(N(Cc2ccccc2OC)C(=O)COc2ccc(F)cc2Cl)c(=O)[nH]c1=O	1.2	-14.2	0.3	11.7	-5.3	-12.2
Cc1[nH][nH]c(=O)c1C(c1ccc(-c2ccc(Cl)c(Cl)c2)o1)c1c(C)[nH][nH]c1=O	32.0	-5.0	14.9	1.1	2.5	104.7*
Cc1ccc(S(=O)(=O)/N=C2/NC(=O)/C(=C/c3cc([N+](=O)[O-])ccc3O)S2)cc1	30.4	47.9*	42.8*	19.6	16.8	37.5
CCc1ccc([C@@H]2CC=C(C(=O)O)[C@H](c3ccc(C(C)(C)C)cc3)N2S(=O)(=O)c2ccc(C)cc2)cc1	2.1	69.7*	4.1	-5.5	.	15.3
CC(=O)NNC(=O)CCn1nnc(-c2ccc(Cl)cc2)n1	1.8	5.0	-11.9	-5.6	-7.7	24.8
COC(=O)c1cc(C(=O)OCC(=O)NCc2cccs2)cc([N+](=O)[O-])c1	2.7	-18.1	-21.5	30.7*	.	-9.5
CCOC(=O)c1ccc(NC(=O)Cn2nnc(-c3ccccc3F)n2)cc1	6.5	-9.0	-12.4	23.4	-2.8	-24.2
Cn1c(NC(=O)c2cccc(Cn3cc(Cl)cn3)c2)nc2ccccc21	16.3	-16.4	-18.1	2.8	-8.9	31.2
COc1ccc(-n2nc([N+](=O)[O-])c(=NCCc3ccc(C)cc3)n2O)cc1	0.9	-21.8	-41.5	33.8	-10.4	-16.3
CCCCCCC12Cc3cc(OC)c(OC)cc3C(O1)c1c(cc(C)oc1=O)O2 (stereo not given)	-1.7	.	.	.	.	-9.0
CCOC(Cn1cc([N+](=O)[O-])c(=O)[nH]c1=O)OCC	1.3	.	.	.	.	-10.7
CC(=O)Nc1ccc(S(=O)(=O)NC2=NCN(c3ccc([N+](=O)[O-])cc3)CN2)cc1	2.9	0.4	-9.8	13.3	-9.0	-2.4
O=C1c2cccc(NCCCNCCO)c2C(=O)c2cccc(NCCCNCCO)c21	0.9	.	.	.	.	11.3
CN(C)c1ccc(/C=C/c2nc3ccccc3c(=O)n2-c2ccc(C(=O)O)cc2)cc1	33.2	63.9*	83.3*	13.8	17.3	38.6
O=C1CS/C(=N\C(=O)N2c3ccccc3Sc3ccccc32)N1	16.2	-6.6	-17.4	10.7	-10.6	2.5
O=C(Nc1ccc(F)cc1F)C1CCN(c2ncnc3c2sc2cccc(F)c23)CC1	7.3	-4.8	-11.5	46.4*	-11.2	16.7
